Consider 10 compounds from ChEMBL document CHEMBL1146595, “Constituents from the leaves of Phellodendron amurense var. wilsonii and their bioactivity” (J Nat Prod, 2003).

For orientation: inhibition means the change of the read-out against control, counted positive when it falls. Broadly, the IC50 is the concentration that inhibits the measured activity by half.

For the first assay, the system named is Radical scavenging activity. The assay can be described thus: Antioxidant activity assessed as DPPH free radical scavenging activity at 250 uM. Type of assay: functional. In a few lines:
(§1)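 Radical-scavenging assay run by previously reported methods. Percent inhibition was recorded after a 30 min incubation.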
In general terms: The DPPH test is a chemical assay of radical scavenging.
On to `CC(C)=CCc1c(O)cc(O)c2c1O[C@@H](c1ccc(O)cc1)[C@@H](O)C2=O`, for which the inhibition worked out at 20.9%.
Still for that read-out and setting: the value for `CC(C)=CCc1c(O[C@@H]2O[C@H](CO)[C@@H](O)[C@H](O)[C@H]2O)cc(O)c2c1O[C@H](c1ccc(O)cc1)[C@@H](O)C2=O` was 34.6%; that for `O=c1c(O[C@@H]2O[C@H](CO)[C@H](O)[C@H](O)[C@H]2O)c(-c2ccc(O)cc2)oc2cc(O)cc(O)c12` was 4.5%; that for `O=c1c(O[C@@H]2O[C@H](CO)[C@@H](O)[C@H](O)[C@H]2O)c(-c2ccc(O)cc2)oc2cc(O)cc(O)c12` was 5.7%.

For a further assay, the target named is T1, Tyrosinase (Homo sapiens) (UniProt P14679).
T1 sequence (whole entry): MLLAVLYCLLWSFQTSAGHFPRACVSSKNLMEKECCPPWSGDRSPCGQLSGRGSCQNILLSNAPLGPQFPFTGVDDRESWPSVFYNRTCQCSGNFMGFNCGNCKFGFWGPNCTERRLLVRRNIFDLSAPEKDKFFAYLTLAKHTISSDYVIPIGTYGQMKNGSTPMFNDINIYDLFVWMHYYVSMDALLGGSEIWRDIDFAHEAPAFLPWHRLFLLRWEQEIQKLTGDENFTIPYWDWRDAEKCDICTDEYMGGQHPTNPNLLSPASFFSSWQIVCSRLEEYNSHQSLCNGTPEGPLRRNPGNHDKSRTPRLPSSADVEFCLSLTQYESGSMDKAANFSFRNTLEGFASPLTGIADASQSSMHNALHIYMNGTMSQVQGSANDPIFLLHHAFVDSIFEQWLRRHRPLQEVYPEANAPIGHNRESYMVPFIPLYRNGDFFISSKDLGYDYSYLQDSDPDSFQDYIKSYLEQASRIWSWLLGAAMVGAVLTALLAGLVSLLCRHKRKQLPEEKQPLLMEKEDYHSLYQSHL
The assay can be described thus: Inhibition of tyrosinase at 333 uM.
Turning to `CC(C)(O)CCc1c(O[C@@H]2O[C@H](CO)[C@@H](O)[C@H](O)[C@H]2O)cc(O)c2c(=O)c(O)c(-c3ccc(O)cc3)oc12` [AMURENSIN], the inhibition was 15.4%.
Consider `C=C(C)[C@@H]1CC[C@]2(C)CC[C@]3(C)[C@H](CC[C@@H]4[C@@]5(C)CCC(=O)C(C)(C)[C@@H]5CC[C@]43C)[C@@H]12`, for which the inhibition was -2.4%.
Regarding `CC[C@H](CC[C@@H](C)[C@H]1CC[C@H]2[C@@H]3CC=C4C[C@@H](O)CC[C@]4(C)[C@H]3CC[C@]12C)C(C)C`, the inhibition amounted to 14.3%.
As to `CC1(C)O[C@H]2CC(=O)OC[C@]23[C@H]2CC[C@@]4(C)[C@H](c5ccoc5)OC(=O)[C@H]5O[C@]54[C@]2(C)C(=O)C[C@@H]13`, the inhibition is 3.6%.

A further assay has as its system Radical scavenging activity. The experiment in a line: Antioxidant activity assessed as DPPH free radical scavenging activity. Type of assay: functional. Summed up: as §1
VITAMIN E: the IC50 is 8.3 µM.
As for `CC(C)(O)CCc1c(O[C@@H]2O[C@H](CO)[C@@H](O)[C@H](O)[C@H]2O)cc(O)c2c(=O)c(O)c(-c3ccc(O)cc3)oc12` [AMURENSIN], the IC50 came to 88.3 µM.
Consider `O=c1c(O[C@@H]2O[C@H](CO)[C@@H](O)[C@H](O)[C@H]2O)c(-c2ccc(O)c(O)c2)oc2cc(O)cc(O)c12` [ISOQUERCETIN], for which the half-maximal inhibitory concentration (IC50) is 32.2 µM.
